Measured values taken from ChEMBL document CHEMBL4330069, “Boosting the efficacy of anti-MRSA β-lactam antibiotics via an easily accessible, non-cytotoxic and orally bioavailable FtsZ inhibitor” (Eur J Med Chem, 2019).
The source made the active and inactive calls. The calls are words filed in the database; no cut-off is given here.

Key:
[1] = test system: Staphylococcus aureus; assay: Antibacterial activity against multidrug-resistant Staphylococcus aureus ATCC 43300 infected in BALB/C mouse assessed as mouse survival at 50 mg/kg, ip bid measured after 5 days relative to control; format: functional
[2] = target: T1, Cell division protein FtsZ (Staphylococcus aureus) (UniProt P0A031); assay: Inhibition of Staphylococcus aureus N-terminal 6His-tagged FtsZ polymerization expressed in Escherichia coli BL21 (DE3)
T1 sequence (whole entry): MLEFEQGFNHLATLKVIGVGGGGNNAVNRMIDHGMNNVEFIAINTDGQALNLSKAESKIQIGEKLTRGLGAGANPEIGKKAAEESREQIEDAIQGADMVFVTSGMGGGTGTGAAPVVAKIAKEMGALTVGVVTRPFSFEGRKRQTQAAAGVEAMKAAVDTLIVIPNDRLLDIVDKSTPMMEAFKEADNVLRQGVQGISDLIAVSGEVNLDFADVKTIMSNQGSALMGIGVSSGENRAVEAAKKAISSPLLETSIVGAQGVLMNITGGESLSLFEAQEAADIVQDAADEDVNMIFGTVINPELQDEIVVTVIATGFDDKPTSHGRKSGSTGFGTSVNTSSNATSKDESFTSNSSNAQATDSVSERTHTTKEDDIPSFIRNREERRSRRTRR
In short: (§1)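 Purified S. aureus FtsZ polymerization with GTP, followed as light scattering (absorbance 600 nm) over time. Compound was tested at 12.5–100 µM against a 1% DMSO vehicle, and inhibition was read at 500 s. Triplicate.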

[3] = target: T1, Cell division protein FtsZ (Staphylococcus aureus); assay: Inhibition of Staphylococcus aureus N-terminal 6His-tagged FtsZ polymerization expressed in Escherichia coli BL21 (DE3) at 25 uM relative to control; in short: as §1
[4] = target: T1, Cell division protein FtsZ (Staphylococcus aureus); assay: Inhibition of Staphylococcus aureus N-terminal 6His-tagged FtsZ polymerization expressed in Escherichia coli BL21 (DE3) at 50 uM relative to control; in short: as §1
[5] = target: T1, Cell division protein FtsZ (Staphylococcus aureus); assay: Inhibition of Staphylococcus aureus N-terminal 6His-tagged FtsZ polymerization expressed in Escherichia coli BL21 (DE3) at 100 uM relative to control; in short: as §1
[6] = target: T1, Cell division protein FtsZ (Staphylococcus aureus); assay: Inhibition of Staphylococcus aureus N-terminal 6His-tagged FtsZ polymerization expressed in Escherichia coli BL21 (DE3) assessed as reduction in filament formation in presence of GTP by TEM analysis
In short: (§2)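 Purified S. aureus FtsZ was incubated with GTP and compound at 0, 50 or 100 µM. Filaments were then imaged by transmission electron microscopy.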

[7] = target: T1, Cell division protein FtsZ (Staphylococcus aureus); assay: Inhibition of Staphylococcus aureus N-terminal 6His-tagged FtsZ polymerization expressed in Escherichia coli BL21 (DE3) assessed as reduced strands at 100 uM in presence of GTP by TEM analysis; in short: as §2
[8] = target: T1, Cell division protein FtsZ (Staphylococcus aureus); assay: Inhibition of Staphylococcus aureus N-terminal 6His-tagged FtsZ polymerization expressed in Escherichia coli BL21 (DE3) assessed as short strands at 100 uM in presence of GTP by TEM analysis; in short: as §2
[9] = target: T1, Cell division protein FtsZ (Staphylococcus aureus); assay: Inhibition of Staphylococcus aureus N-terminal 6His-tagged FtsZ polymerization expressed in Escherichia coli BL21 (DE3) assessed as thin strands at 100 uM in presence of GTP by TEM analysis; in short: as §2
[10] = target: T1, Cell division protein FtsZ (Staphylococcus aureus); assay: Inhibition of Staphylococcus aureus N-terminal 6His-tagged FtsZ polymerization expressed in Escherichia coli BL21 (DE3) assessed as single strands at 100 uM in presence of GTP by TEM analysis; in short: as §2
[11] = target: T1, Cell division protein FtsZ (Staphylococcus aureus); assay: Inhibition of Staphylococcus aureus N-terminal 6His-tagged FtsZ GTPase expressed in Escherichia coli BL21 (DE3) at 100 uM
[12] = test system: Staphylococcus aureus; assay: Antibacterial activity against Staphylococcus aureus ATCC BAA-41 at […] after 24 hrs by time kill assay; format: functional, organism-based
In short: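 Time-kill assay. S. aureus BAA-41 was grown in CA-MH broth to mid-log phase (OD595 0.8), then diluted to 5×10^5 CFU/mL. […] Samples were taken at 0–24 h and plated on drug-free CA-MH agar for 24 h. Triplicates.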

[13] = test system: Staphylococcus aureus; assay: Synergistic bactericidal activity against Staphylococcus aureus ATCC BAA-41 at 1 to 16 times MIC in presence of methicillin up to 24 hrs by time kill assay; format: functional, organism-based
In short: (§3)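 Colony of strain grown 16 h in CA-MH broth at 37 °C with shaking, diluted 100-fold and grown to mid-log (OD595 0.8), then set at 5×10^5 CFU/mL. […] Sampled at 0, 2.5, 5, 7.5, 21, 24 h, diluted and plated on drug-free CA-MH agar, 24 h at 37 °C; triplicates.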

[14] = test system: Staphylococcus aureus; assay: Synergistic antibacterial activity against Staphylococcus aureus ATCC BAA-41 at 1 to 16 times MIC in presence of methicillin after 21 hrs by time kill assay; format: functional, organism-based; in short: as §3

CCCCCCCCCNc1ccc(F)c(C(N)=O)c1F.Cl
Activity [1]: 33%

CCCCCCCCCNc1ccc(F)c(C(N)=O)c1F
inhibition [2]: Dose-dependent effect | inhibition [3]: 34% | inhibition [4]: 39% | inhibition [5]: 47% | inhibition [6]: Dose-dependent effect | inhibition [7]: Active | inhibition [8]: Active | inhibition [9]: Active | inhibition [10]: Active | inhibition [11]: inactive | Activity [12]: inactive | Activity [13]: Active | Activity [14]: Active
